The list is not random: actives were taken first. Their share in the collection is about 4.1%.
MrgX1 antag = human MrgX1 receptor antagonism, primary screen | B-score at 10 µM | AID 588676 | MRGX1-HEK293 calcium flux, Fluo-4, BAM8-22 antagonism; stronger effect = lower value | 310,000 tested, 1.3% active | Q96LB2;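 active = calcium-response B-score plate-corrected more than 3 library SD below zero, starting fluorescence within 5 deviations, no agonist response on first addition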;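 also: peak minus trough fluorescence over baseline after final BAM8-22 challenge near maximal dose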
RGS4 block = human RGS4 inhibition; 310,000 tested, 0.45% active; B-score at 10 µM; AID 463165; HEK293 M3R/RGS4 inducible, Fluo-4 calcium flux; stronger effect = higher value; triggered by carbachol at its EC20; P49798;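 active = B-score, a plate-corrected calcium signal, over three deviations above library mean, with baseline fluorescence within five deviations of library mean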;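 also: RGS4 expression induced by doxycycline in cells with stable M3 receptor; B-score is computed from the integrated fluorescence ratio over baseline after carbachol; higher B-score means a larger calcium signal and so more RGS4 inhibition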
MrgX1 ag = human MrgX1 receptor agonism, primary screen; MrgX1-HEK293 cells, Fluo-4 calcium fluorescence, agonist mode; stronger effect = higher value; B-score at 10 µM; 310,000 tested, 0.44% active; AID 588627;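 active = calcium response B-score plate-corrected fluorescence ratio at least 3 library SD, with starting fluorescence B-score inside 5 SD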
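Test system: HEK293 cells stably expressing human MrgX1 receptor; amount: 15,000 cells per well; doses: compound delivered in addition one of three; times: overnight plating before 1 h dye loading; detection: Fluo-4 NW calcium-flux fluorescence, kinetic read; read-out basis: B-scored fluorescence response ratio; controls: positive and negative controls per plate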
Kir21 inh = Kir2.1 (mouse) channel inhibition; P35561; HEK293-Kir2.1, FluxOR thallium flux fluorescence; stronger effect = lower value; B-score at 10 µM; 310,000 tested, 0.85% active;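 active = fluorescence ratio B-score at or below minus 3 SD of library scores, with starting-brightness B-score within 2 SD, cut at about -4.2 in these data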;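 also: channel flux triggered by added potassium and thallium sulfate stimulus; B-score of peak minus minimum fluorescence over baseline after thallium stimulus; more negative B-score means stronger Kir2.1 block with less thallium influx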
Target sequence (P35561 whole entry, looked up): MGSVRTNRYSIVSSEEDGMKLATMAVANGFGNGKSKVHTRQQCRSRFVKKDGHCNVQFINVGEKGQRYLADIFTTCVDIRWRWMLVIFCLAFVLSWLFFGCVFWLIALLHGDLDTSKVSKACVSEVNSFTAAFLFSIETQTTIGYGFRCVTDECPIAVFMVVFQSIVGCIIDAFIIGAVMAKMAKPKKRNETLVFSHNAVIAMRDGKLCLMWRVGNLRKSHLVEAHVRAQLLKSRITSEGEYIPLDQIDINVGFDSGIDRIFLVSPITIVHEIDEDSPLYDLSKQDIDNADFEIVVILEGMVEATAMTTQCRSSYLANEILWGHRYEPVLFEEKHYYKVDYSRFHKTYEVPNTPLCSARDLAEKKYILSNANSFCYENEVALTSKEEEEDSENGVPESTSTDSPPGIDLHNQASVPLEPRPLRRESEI
RGS4 pot = potentiators or activators of RGS4. HEK293 M3R/inducible RGS4, carbachol calcium flux Fluo4; stronger effect = lower value. AID 463111. 310,000 tested, 0.92% active. B-score at 10 µM;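 active = B-score of the integrated calcium signal more than 4 SD below the library mean, with starting fluorescence not abnormally high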;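 also: negative B-score means reduced calcium response which marks RGS4 activation or potentiation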
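Material: Inducible-RGS4 HEK293 cells carrying M3 receptor; also added: carbachol at ECmax as muscarinic agonist stimulus; incubation: compound preincubation 20 min at room temperature before agonist; signal: Fluo4-AM (2 µM) calcium-flux fluorescence, kinetic read; measure: integrated calcium ratio converted to B score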
MrgX1 allo act = allosterically activates human MrgX1 receptor signaling. Q96LB2. 310,000 tested, 0.63% active. B-score at 10 µM. AID 588675. MrgX1-HEK293, Fluo-4 calcium flux, FDSS; stronger effect = higher value;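 active = plate-corrected calcium response at least 3 library SD above typical, normal starting fluorescence, not activating the receptor alone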;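 also: compound read alongside a low EC10 to EC30 dose of BAM8-22 agonist; peak minus trough fluorescence over baseline measured at the second addition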
MrgX1 ag reconf = reconfirmed activator of human MrgX1 receptor signaling; MrgX1-HEK293, Fluo-4 calcium fluorescence, FDSS; activation, % at 10 µM; 600 tested, 78% active; shares compounds with MrgX1 ag;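 active = calcium signal rise, corrected for plate position, at least 3 library SD high, with starting brightness within 5 such deviations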
HEK293 Ca flux = MrgX1 antagonist counter-screen hit in parental HEK293 cells; Fluo-4 calcium fluorescence, FDSS; shares compounds with MrgX1 antag; AID 624111; fluorescence ratio F(max-min)/F0 at 10 µM; 4,000 tested, 2% active;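 active = duplicate-averaged calcium fluorescence ratio at least three times the standard deviation of buffer wells, a nonspecific response in parental cells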
HEK293 Ca counter = counter-screen for MrgX1 allosteric activators: effect in parental HEK293 cells; 4,000 tested, 0.4% active; shares compounds with MrgX1 antag; fluorescence ratio F(max-min)/F0 at 10 µM; parental HEK293 calcium flux, Fluo-4 fluorescence ratio; stronger effect = higher value;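 active = calcium fluorescence ratio, averaged over duplicates, at least 3 SD of the buffer-well ratio, meaning a nonspecific response in receptor-free cells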;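 also: untransfected parental HEK293 lacking MrgX1 used as counterscreen for MrgX1 allosteric activators; fluorescence change taken during the second addition on a kinetic imager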
HEK293 Ca cntr2 = activity in parental HEK293 cells lacking MrgX1 receptor; shares compounds with MrgX1 antag; Fluo-4 calcium fluorescence (FDSS); stronger effect = higher value; fluorescence ratio F(max-min)/F0 at 10 µM; 4,000 tested, 8.7% active;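 active = calcium fluorescence ratio at least three times the spread of buffer wells, meaning a non-specific response in parental cells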
Numbers without * were called inactive; i = inactive; nt = not tested or not shown.

SMILES	MrgX1 antag	RGS4 block	MrgX1 ag	Kir21 inh	RGS4 pot	MrgX1 allo act	MrgX1 ag reconf	HEK293 Ca flux	HEK293 Ca counter	HEK293 Ca cntr2
Cc1ccc(NC(=S)/C(=C(\[O-])c2ccc(C)c([N+](=O)[O-])c2)[n+]2ccccc2)cc1C	i	i	i	1.52	i	i	nt	nt	nt	nt
O=C(CCN1CCC(c2ccccc2)C1)c1ccc2c(c1)OCCO2 (centres undefined)	i	i	36.4*	-2.34	i	i	i	i	i	i
CCOC(=O)c1sc(NC(=O)c2ccco2)nc1-c1ccccc1	i	i	i	1.77	i	i	nt	nt	nt	nt
COc1cc(CCN2C(=O)c3cccc4cccc(c34)C2=O)c(S(=O)(=O)N2CCCCCC2)cc1OC	i	i	i	1.46	i	i	nt	nt	nt	nt
CCOc1cc(/C=C2\C(=O)N(c3cccc(C(F)(F)F)c3)C(=O)c3ccccc32)ccc1O	i	i	i	0.41	i	i	nt	nt	nt	nt
COc1nc2c(s1)C(=O)NCCC2	i	i	i	0.64	i	i	nt	nt	nt	nt
CCOC(=O)c1cc2c(ccn2C)n1Cc1ccc(C#N)cc1	i	i	26.5*	-1.79	i	i	132.4%*	i	i	i
O=C(CCN1CCC(c2ccccc2)C1)c1cccs1 (centres undefined)	i	i	43.7*	0.1	i	i	140.1%*	i	i	i
N#Cc1cn(Cc2ccccc2)c2ccccc12	i	i	29.9*	1.2	i	i	161.0%*	i	i	i
N#CCCCN1C(=O)C(O)(CC(=O)c2ccc3c(c2)OCCO3)c2ccccc21 (centres undefined)	i	i	i	-0.75	i	i	nt	nt	nt	nt
Cc1ccc(S(=O)(=O)C(C#N)c2nc3ccccc3nc2N2CCCC2)cc1 (centres undefined)	i	i	30.1*	-1.52	i	i	i	i	i	51.6*
OCc1nc2ccccc2n1CC(O)Cn1ccc2ccccc21 (centres undefined)	i	i	i	0.78	i	i	nt	nt	nt	nt
COc1cccc(-c2nnc(NC(=O)c3cccc(F)c3)o2)c1	i	i	27.6*	-0.64	i	i	686.1%*	i	i	107*
Cc1nc(NC(=O)c2ccccc2)sc1-c1csc(NCCc2ccccc2)n1	i	i	i	1.35	i	i	nt	nt	nt	nt
COCC(=O)c1[nH]c2ccccc2c1C	i	i	40.8*	0.05	i	i	196.4%*	i	i	i
CCNc1nc(NC(C)C)nc(N(C#N)Cc2ccccc2)n1	i	i	42.1*	-0.62	i	i	184.7%*	i	i	i
O=C(O)c1cccnc1SCC(=O)N1CCCc2ccccc21	i	i	35.7*	0.03	i	i	i	i	i	i
CCOc1ccccc1CNC(=O)C1CCC(=O)N1C(C)C (centres undefined)	i	i	i	0.15	i	i	nt	nt	nt	nt
COc1cc(SC)ccc1C(=O)Nc1ccc(Cl)cn1	i	i	40.2*	1.34	i	i	i	i	i	i
CCN(CC)c1ccc(/C=N/NC(=O)c2ccc(Br)o2)cc1	i	i	i	-0.81	i	i	nt	nt	nt	nt
